What was measured:
Type in all cases: ADME, organism-based
[1] = Volume of distribution at steady state in Sprague-Dawley rat at 2 mg/kg, iv by LC-MS/MS analysis; set-up: dose 2 mg/kg, route intravenous; conditions: in vivo, read-out: Vdss
In short: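 Fed male Sprague−Dawley rats (n = 3) dosed iv at 2 mg/kg in DMSO. Plasma sampled up to 16 h, quantified by LC-MS/MS. Noncompartmental analysis of total plasma concentration-time data.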

[2] = Cmax in Sprague-Dawley rat at 5 mg/kg, po by LC-MS/MS analysis; set-up: dose 5 mg/kg, route oral; conditions: in vivo
In short: (§1)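 Fasted male Sprague−Dawley rats (n = 3) given oral gavage as a suspension in 5% Tween 80/Oraplus. Blood sampled up to 16 h post dose, plasma prepared by centrifugation and assayed by LC-MS/MS. Total plasma concentration-time data analysed by noncompartmental methods.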

[3] = AUC (0 to infinity) in Sprague-Dawley rat at 5 mg/kg, po by LC-MS/MS analysis; set-up: time infinity, dose 5 mg/kg, route oral; conditions: plasma; in short: as §1
[4] = Oral bioavailability in Sprague-Dawley rat; conditions: in vivo
In short: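 Male Sprague−Dawley rats, n = 3 per group. Iv arm: fed animals, 2 mg/kg in DMSO. Oral arm: fasted animals, 5 or 10 mg/kg by gavage as a suspension in 5% Tween 80/Oraplus. Plasma sampled to 16 h, measured by LC-MS/MS, analysed noncompartmentally.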

[5] = Oral bioavailability in Sprague-Dawley rat at 5 mg/kg by LC-MS/MS analysis; conditions: in vivo; in short: as §1
[6] = Tmax in Sprague-Dawley rat at 5 mg/kg, po by LC-MS/MS analysis; set-up: dose 5 mg/kg, route oral; conditions: in vivo; in short: as §1
[7] = Plasma concentration in unilateral cartoid artery cannulated Sprague-Dawley rat model at 3 mg/kg, po after […]; set-up: dose 3 mg/kg, route oral

| Compound | Vd [1] [L/kg] | Cmax [2] [nM] | AUC(0-inf) [3] [µM·h] | bioavailability [4] [%] | bioavailability [5] [%] | Tmax [6] [h] | concentration at […] [7] [nM] |
| --- | --- | --- | --- | --- | --- | --- | --- |
| C[C@H](NC(=O)N1CCc2cccnc2[C@H]1c1ccc(C(F)(F)F)cc1)C(F)(F)F | 2.7 | 1580 | 12 |  |  |  |  |
| N#Cc1ccc(NC(=O)N2CCc3cccnc3[C@H]2c2ccc(C(F)(F)F)cc2)cc1 |  |  |  | 70 |  |  |  |
| C[C@H](NC(=O)N1CCc2cccnc2[C@H]1c1ccc(C(F)(F)F)c(F)c1)C(F)(F)F | 1.7 | 3860 | 71.9 |  | 51 | 5.3 | 1270 |
| C[C@H](NC(=O)N1CCc2ccccc2[C@H]1c1ccc(C(F)(F)F)c(F)c1)C(F)(F)F | 3 | 1670 | 12.1 |  | 67 |  |  |

— ChEMBL document CHEMBL3232803, “Optimization of potency and pharmacokinetic properties of tetrahydroisoquinoline transient receptor potential melastatin 8 (TRPM8) antagonists” (J Med Chem, 2014)
